Experimental data reported in ChEMBL document CHEMBL4765441, “Design, synthesis and anti-cancer activity of pyrrole-imidazole polyamides through target-downregulation of c-kit gene expression” (Eur J Med Chem, 2020).
Activity calls are given as the source filed them. No cut-off for these calls is given here.

What was measured:
SGC-7901 [1] = experiment: Induction of morphological changes in human SGC7901 cells assessed as appearance of round shaped cells at 7.5 uM incubated for 36 hrs by microscopic analysis; format: functional, cell-based
How it was run: (§1)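 Cells seeded at 2 × 10^5 per well and grown 24 h. Medium then replaced with compound-containing medium. After 36 h co-culture, morphology inspected by light microscopy.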

GISTT1 [2] = experiment: Down regulation of c-kit gene expression at translational level in human GIST-T1 cells at 5 uM; format: functional, cell-based
Bel-7402 = experiment: Antiproliferative activity against human Bel-7402 cells assessed as reduction in cell viability incubated for 48 hrs by xCELLigence RTCA; format: functional, cell-based; details: Bel-7402, 48 h
MKN-45 = experiment: Antiproliferative activity against human MKN-45 cells assessed as reduction in cell viability incubated for 48 hrs by xCELLigence RTCA; format: functional, cell-based; details: MKN-45, 48 h
SGC-7901 [3] = experiment: Antiproliferative activity against human SGC7901 cells assessed as reduction in cell viability incubated for 48 hrs by xCELLigence RTCA; format: functional, cell-based; details: SGC-7901, 48 h
A549 [4] = experiment: Antiproliferative activity against human A549 cells assessed as reduction in cell viability incubated for 48 hrs by xCELLigence RTCA; format: functional, cell-based; details: A549, 48 h
GISTT1 [5] = experiment: Down regulation of c-kit gene expression at transcriptional level in human GIST-T1 cells; format: functional, cell-based
GISTT1 [6] = experiment: Antiproliferative activity against human GIST-T1 cells; format: functional, cell-based
A549 [7] = experiment: Inhibition of cell migration in human A549 cells at 1.5 uM incubated for 48 hrs by inverted fluorescence microscope based scratch wound healing assay; format: functional
How it was run: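 20 × 10^4 cells per well grown to 80% confluence. Wound scratched with a pipette tip, washed twice with PBS and photographed under an inverted fluorescence microscope. Cells then held in serum-free medium with compound for 48 h. Migration measured as distance moved from the wound edge; mean ± SD, n = 3.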

SGC-7901 [8] = experiment: Induction of morphological changes in human SGC7901 cells assessed as cell detachment at 7.5 uM incubated for 36 hrs by microscopic analysis; format: functional, cell-based; how it was run: as §1
SGC-7901 [9] = experiment: Induction of morphological changes in human SGC7901 cells assessed as apoptotic body formation at 7.5 uM incubated for 36 hrs by microscopic analysis; format: functional, cell-based; how it was run: as §1
A549 [10] = experiment: Induction of morphological changes in human A549 cells assessed as cell detachment at 15 uM incubated for 36 hrs by microscopic analysis; format: functional, cell-based; how it was run: as §1
A549 [11] = experiment: Induction of morphological changes in human A549 cells assessed as membrane bulge at 15 uM incubated for 36 hrs by microscopic analysis; format: functional, cell-based; how it was run: as §1
SGC-7901 [12] = experiment: Induction of apoptosis in human SGC7901 cells assessed as viable cells at 7.5 uM incubated for 36 hrs by Annexin V-FITC/propidium iodide staining-based flow cytometric analysis (reference value: 93.2 %); format: functional; details: read-out: Activity
SGC-7901 [13] = experiment: Induction of apoptosis in human SGC7901 cells assessed as early apoptotic cells at 7.5 uM incubated for 36 hrs by Annexin V-FITC/propidium iodide staining-based flow cytometric analysis (reference value: 2.74 %); format: functional
SGC-7901 [14] = experiment: Induction of apoptosis in human SGC7901 cells assessed as late apoptotic cells at 7.5 uM incubated for 36 hrs by Annexin V-FITC/propidium iodide staining-based flow cytometric analysis (reference value: 3.69 %); format: functional
SGC-7901 [15] = experiment: Induction of apoptosis in human SGC7901 cells assessed as viable cells at 15 uM incubated for 36 hrs by Annexin V-FITC/propidium iodide staining-based flow cytometric analysis (reference value: 93.2 %); format: functional; details: read-out: Activity
SGC-7901 [16] = experiment: Induction of apoptosis in human SGC7901 cells assessed as late apoptotic cells at 15 uM incubated for 36 hrs by Annexin V-FITC/propidium iodide staining-based flow cytometric analysis (reference value: 3.69 %); format: functional
A549 [17] = experiment: Induction of apoptosis in human A549 cells assessed as viable cells at 7.5 uM incubated for 36 hrs by Annexin V-FITC/propidium iodide staining-based flow cytometric analysis (reference value: 97.9 %); format: functional; details: read-out: Activity
A549 [18] = experiment: Induction of apoptosis in human A549 cells assessed as late apoptotic cells at 7.5 uM incubated for 36 hrs by Annexin V-FITC/propidium iodide staining-based flow cytometric analysis (reference value: 0.41 %); format: functional
A549 [19] = experiment: Induction of apoptosis in human A549 cells assessed as necrotic cells at 7.5 uM incubated for 36 hrs by Annexin V-FITC/propidium iodide staining-based flow cytometric analysis (reference value: 0.31 %); format: functional
A549 [20] = experiment: Induction of apoptosis in human A549 cells assessed as viable cells at 15 uM incubated for 36 hrs by Annexin V-FITC/propidium iodide staining-based flow cytometric analysis (reference value: 97.9 %); format: functional; details: read-out: Activity
A549 [21] = experiment: Induction of apoptosis in human A549 cells assessed as early apoptotic cells at 15 uM incubated for 36 hrs by Annexin V-FITC/propidium iodide staining-based flow cytometric analysis (reference value: 1.41 %); format: functional
A549 [22] = experiment: Induction of apoptosis in human A549 cells assessed as necrotic cells at 15 uM incubated for 36 hrs by Annexin V-FITC/propidium iodide staining-based flow cytometric analysis (reference value: 0.31 %); format: functional
A549 [23] = experiment: Down regulation of c-kit gene expression in human A549 cells incubated for 36 hrs by Western blot analysis; format: functional, cell-based
How it was run: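 Cells exposed to compound for 36 h, then lysed in RIPA and protein measured by BCA. 30 units of total protein separated by 10% SDS-PAGE, transferred to PVDF and blocked with 5% BSA. Primary antibodies, with β-tubulin as reference, at 4 °C; secondary 2 h; ECL detection. Bands quantified by densitometry, mean ± SD, n = 3.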

A549 [24] = experiment: Down regulation of c-kit mRNA expression in human A549 cells at 7.5 uM incubated for 36 hrs by Western blot analysis; format: functional, cell-based; details: in the assay text read “RT-PCR analysis” for “Western blot analysis”
How it was run: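 Cells treated for 36 h. Total RNA quantified by Nanodrop and checked on 1.5% agarose with ethidium bromide. 400 ng RNA per one-step RT-PCR with c-kit-specific primers; reverse transcription 30 min at 50 °C, then 2 min at 94 °C. Normalized to β-actin; semi-quantitative.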

[25] = Drug localization in nucleus of human SGC-7901 cells incubated for 24 hrs by Hoechst-33342 staining based confocal laser scanning microscopic analysis; format: ADME, subcellular; details: sgc-7901, 24 h
How it was run: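 SGC-7901 cells cultured 24 h, then given fluorescein-labeled polyamide (1.0, unit unclear) for 4 h. Medium replaced and culture continued 20 h. Live cells viewed at ×300, then fixed in 4% paraformaldehyde for 10 min. Nuclei stained with Hoechst 33342 for 5 min, PBS-washed, imaged by confocal laser scanning microscopy.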

dsDNA = experiment: Binding affinity to 5'-AGGGGAGGCGAGGAGGGGCGTGGCCGG-3'/3'-TCCCCTCCGCTCCTCCCCGCACCGGCC-5' dsDNA (unknown origin) by circular dichroism spectroscopic analysis; format: nucleic-acid assay; details: Homo sapiens
How it was run: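 Target duplex annealed at 95 °C, held 24 h in pH 7.0 buffer (10 mM sodium cacodylate, 100 mM NaCl, 0.5% DMSO), then degassed. Compound titrated in at compound:DNA ratios 0.0–3.0, room temperature, 15 min equilibration per addition. CD read 225–400 nm in a 5 mm quartz cell at 100 nm/min, 5.0 nm bandwidth. Average of three parallel runs.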

IC50 (Bel-7402): 11.2 µM
IC50 (MKN-45): 7.41 µM
IC50 (SGC-7901 [3]): 2.96 µM
IC50 (A549 [4]): 5.97 µM
Drug uptake [25]: Active
Activity (dsDNA): Active
Compound: CC(=O)Nc1cn(C)c(C(=O)Nc2cn(C)c(C(=O)Nc3cc(C(=O)Nc4cn(C)c(C(=O)NCCC(=O)Nc5cn(C)c(C(=O)Nc6cn(C)c(C(=O)NCC[C@@H](N)C(=O)Nc7cc(C(=O)Nc8cc(C(=O)NC[C@@H](O)CC(=O)Nc9cc(C(=O)Nc%10cn(C)c(C(=O)Nc%11cc(C(=O)Nc%12cc(C(=O)NCCC(=O)NCCCN(C)C)n(C)c%12)n(C)c%11)n%10)n(C)c9)n(C)c8)n(C)c7)n6)n5)n4)n(C)c3)n2)n1.Cl.Cl
Activity (SGC-7901 [1]): Active
Activity (GISTT1 [2]): Active
Activity (GISTT1 [5]): Active
Activity (GISTT1 [6]): Active
inhibition at 1.5 µM (A549 [7]): 83.8%
Activity (SGC-7901 [8]): Active
Activity (SGC-7901 [9]): Active
Activity (A549 [10]): Active
Activity (A549 [11]): Active
viability at 7.5 µM (SGC-7901 [12]): 56.4%
Activity (SGC-7901 [13]): 32.4%
Activity (SGC-7901 [14]): 10.2%
viability at 15 µM (SGC-7901 [15]): 43.6%
Activity (SGC-7901 [16]): 12.8%
viability at 7.5 µM (A549 [17]): 60.5%
Activity (A549 [18]): 14.1%
Activity (A549 [19]): 2.76%
viability at 15 µM (A549 [20]): 51.4%
Activity (A549 [21]): 28.9%
Activity (A549 [22]): 0.12%
Activity (A549 [23]): Dose-dependent effect
Activity (A549 [24]): Active
